“And” between values parts separate entries of the source, which are not always exact repeats. Equal values may be shown once.
Columns and labels:
Assay type in all cases: toxicity, cell-based
[1] = system: Fibroblast; assay: Multiplex assay against human fibroblast; conditions: number of replicates 2
Outline: (§1)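 Tubulin, mitochondrial-mass and membrane-permeability phenotypes are per cents of healthy-nucleus cells. Cells were gated by CellPathfinder machine learning into Hoechst high-intensity objects or normal cells, normal cells into healthy, pyknosed or fragmented nuclei, and pyknosed cells into mitotic or apoptotic. Before that, live cells stained at seeding with Hoechst33342, BioTracker Green Microtubule Cytoskeleton Dye, MitoTracker Red and Annexin V Alexa Fluor 680 were imaged on a CQ1 microscope at 37°C and 5% CO2 after compound addition.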

[2] = system: HEK-293T; assay: Multiplex assay against HEK293T; conditions: human, number of replicates 2; outline: as §1
[3] = system: U2OS; assay: Multiplex assay against U2OS; conditions: human, number of replicates 2; outline: as §1
[4] = 12 h, 1 µM, compound concentration 1 uM
[5] = 12 h, 10 µM, compound concentration 10 uM
[6] = 24 h, 1 µM, compound concentration 1 uM
[7] = 24 h, 10 µM, compound concentration 10 uM
[8] = 48 h, 1 µM, compound concentration 1 uM
[9] = 48 h, 10 µM, compound concentration 10 uM

COc1ccccc1-c1cc(Nc2cccc(CS(N)(=O)=O)c2)ncn1
Population Apoptotic (%) [1, 4]: 36% and 33% | Population Fragmented Nuclei (%) [1, 4]: 4% and 7% | Population Healthy Nuclei (%) [1, 4]: 78% and 68% | Population Hoechst High Intensity Objects (%) [1, 4]: 0% | Population Membrane Permeable-Phenotype (%) [1, 4]: 8% and 2% | Population Mitochondria Different-Phenotype (%) [1, 4]: 1% and 0% | Population Mitotic Cells (%) [1, 4]: 63% and 66% | Population Normal (%) [1, 4]: 100% and 99% | Population Pyknosed Nuclei (%) [1, 4]: 16% and 24% | Population Tubulin-Different-Phenotype (%) [1, 4]: 13% and 7% | Total Cell Count [1, 4]: 202 and 230 | Population Apoptotic (%) [1, 5]: 46% and 42% | Population Fragmented Nuclei (%) [1, 5]: 4% and 7% | Population Healthy Nuclei (%) [1, 5]: 77% and 71% | Population Hoechst High Intensity Objects (%) [1, 5]: 0% | Population Membrane Permeable-Phenotype (%) [1, 5]: 7% and 5% | Population Mitochondria Different-Phenotype (%) [1, 5]: 0% and 1% | Population Mitotic Cells (%) [1, 5]: 53% and 57% | Population Normal (%) [1, 5]: 100% and 99% | Population Pyknosed Nuclei (%) [1, 5]: 17% and 21% | Population Tubulin-Different-Phenotype (%) [1, 5]: 17% and 19% | Total Cell Count [1, 5]: 181 and 214 | Population Apoptotic (%) [1, 6]: 41% and 49% | Population Fragmented Nuclei (%) [1, 6]: 6% and 10% | Population Healthy Nuclei (%) [1, 6]: 75% and 64% | Population Hoechst High Intensity Objects (%) [1, 6]: 0% | Population Membrane Permeable-Phenotype (%) [1, 6]: 5% and 7% | Population Mitochondria Different-Phenotype (%) [1, 6]: 2% and 0% | Population Mitotic Cells (%) [1, 6]: 58% and 50% | Population Normal (%) [1, 6]: 100% and 99% | Population Pyknosed Nuclei (%) [1, 6]: 18% and 25% | Population Tubulin-Different-Phenotype (%) [1, 6]: 15% and 12% | Total Cell Count [1, 6]: 194 and 245 | Population Apoptotic (%) [1, 7]: 61% and 55% | Population Fragmented Nuclei (%) [1, 7]: 10% and 9% | Population Healthy Nuclei (%) [1, 7]: 76% and 68% | Population Hoechst High Intensity Objects (%) [1, 7]: 0% | Population Membrane Permeable-Phenotype (%) [1, 7]: 1% | Population Mitochondria Different-Phenotype (%) [1, 7]: 3% and 4% | Population Mitotic Cells (%) [1, 7]: 38% and 44% | Population Normal (%) [1, 7]: 100% | Population Pyknosed Nuclei (%) [1, 7]: 12% and 21% | Population Tubulin-Different-Phenotype (%) [1, 7]: 18% and 15% | Total Cell Count [1, 7]: 202 and 214 | Population Apoptotic (%) [1, 8]: 66% and 56% | Population Fragmented Nuclei (%) [1, 8]: 5% and 14% | Population Healthy Nuclei (%) [1, 8]: 78% and 67% | Population Hoechst High Intensity Objects (%) [1, 8]: 0% | Population Membrane Permeable-Phenotype (%) [1, 8]: 4% and 6% | Population Mitochondria Different-Phenotype (%) [1, 8]: 0% | Population Mitotic Cells (%) [1, 8]: 33% and 43% | Population Normal (%) [1, 8]: 99% | Population Pyknosed Nuclei (%) [1, 8]: 15% and 18% | Population Tubulin-Different-Phenotype (%) [1, 8]: 8% and 5% | Total Cell Count [1, 8]: 192 and 250 | Population Apoptotic (%) [1, 9]: 78% and 80% | Population Fragmented Nuclei (%) [1, 9]: 9% | Population Healthy Nuclei (%) [1, 9]: 83% and 74% | Population Hoechst High Intensity Objects (%) [1, 9]: 0% | Population Membrane Permeable-Phenotype (%) [1, 9]: 3% and 9% | Population Mitochondria Different-Phenotype (%) [1, 9]: 1% | Population Mitotic Cells (%) [1, 9]: 21% and 20% | Population Normal (%) [1, 9]: 100% | Population Pyknosed Nuclei (%) [1, 9]: 6% and 16% | Population Tubulin-Different-Phenotype (%) [1, 9]: 16% and 26% | Total Cell Count [1, 9]: 203 and 209 | Population Apoptotic (%) [2, 4]: 35% and 36% | Population Fragmented Nuclei (%) [2, 4]: 4% and 2% | Population Healthy Nuclei (%) [2, 4]: 85% | Population Hoechst High Intensity Objects (%) [2, 4]: 6% and 7% | Population Membrane Permeable-Phenotype (%) [2, 4]: 3% and 5% | Population Mitochondria Different-Phenotype (%) [2, 4]: 15% and 14% | Population Mitotic Cells (%) [2, 4]: 64% | Population Normal (%) [2, 4]: 93% and 92% | Population Pyknosed Nuclei (%) [2, 4]: 10% and 12% | Population Tubulin-Different-Phenotype (%) [2, 4]: 56% and 48% | Total Cell Count [2, 4]: 807 and 675 | Population Apoptotic (%) [2, 5]: 32% and 34% | Population Fragmented Nuclei (%) [2, 5]: 4% and 5% | Population Healthy Nuclei (%) [2, 5]: 87% and 84% | Population Hoechst High Intensity Objects (%) [2, 5]: 7% | Population Membrane Permeable-Phenotype (%) [2, 5]: 3% | Population Mitochondria Different-Phenotype (%) [2, 5]: 26% and 28% | Population Mitotic Cells (%) [2, 5]: 67% and 65% | Population Normal (%) [2, 5]: 92% | Population Pyknosed Nuclei (%) [2, 5]: 8% and 10% | Population Tubulin-Different-Phenotype (%) [2, 5]: 61% and 74% | Total Cell Count [2, 5]: 665 and 582 | Population Apoptotic (%) [2, 6]: 35% and 34% | Population Fragmented Nuclei (%) [2, 6]: 5% and 4% | Population Healthy Nuclei (%) [2, 6]: 86% and 88% | Population Hoechst High Intensity Objects (%) [2, 6]: 6% and 8% | Population Membrane Permeable-Phenotype (%) [2, 6]: 3% and 2% | Population Mitochondria Different-Phenotype (%) [2, 6]: 4% and 5% | Population Mitotic Cells (%) [2, 6]: 64% and 65% | Population Normal (%) [2, 6]: 93% and 91% | Population Pyknosed Nuclei (%) [2, 6]: 7% | Population Tubulin-Different-Phenotype (%) [2, 6]: 36% | Total Cell Count [2, 6]: 1151 and 990 | Population Apoptotic (%) [2, 7]: 47% and 40% | Population Fragmented Nuclei (%) [2, 7]: 2% and 1% | Population Healthy Nuclei (%) [2, 7]: 90% | Population Hoechst High Intensity Objects (%) [2, 7]: 4% and 5% | Population Membrane Permeable-Phenotype (%) [2, 7]: 5% and 6% | Population Mitochondria Different-Phenotype (%) [2, 7]: 20% and 19% | Population Mitotic Cells (%) [2, 7]: 52% and 60% | Population Normal (%) [2, 7]: 95% and 94% | Population Pyknosed Nuclei (%) [2, 7]: 6% and 7% | Population Tubulin-Different-Phenotype (%) [2, 7]: 69% and 75% | Total Cell Count [2, 7]: 861 and 783 | Population Apoptotic (%) [2, 8]: 11% and 13% | Population Fragmented Nuclei (%) [2, 8]: 11% and 8% | Population Healthy Nuclei (%) [2, 8]: 85% and 88% | Population Hoechst High Intensity Objects (%) [2, 8]: 8% and 9% | Population Membrane Permeable-Phenotype (%) [2, 8]: 5% and 3% | Population Mitochondria Different-Phenotype (%) [2, 8]: 0% | Population Mitotic Cells (%) [2, 8]: 88% and 86% | Population Normal (%) [2, 8]: 91% and 90% | Population Pyknosed Nuclei (%) [2, 8]: 3% | Population Tubulin-Different-Phenotype (%) [2, 8]: 15% and 16% | Total Cell Count [2, 8]: 2772 and 2160 | Population Apoptotic (%) [2, 9]: 34% and 35% | Population Fragmented Nuclei (%) [2, 9]: 8% and 5% | Population Healthy Nuclei (%) [2, 9]: 86% and 90% | Population Hoechst High Intensity Objects (%) [2, 9]: 6% | Population Membrane Permeable-Phenotype (%) [2, 9]: 3% | Population Mitochondria Different-Phenotype (%) [2, 9]: 7% and 8% | Population Mitotic Cells (%) [2, 9]: 65% and 64% | Population Normal (%) [2, 9]: 93% | Population Pyknosed Nuclei (%) [2, 9]: 4% and 3% | Population Tubulin-Different-Phenotype (%) [2, 9]: 51% and 50% | Total Cell Count [2, 9]: 1254 and 1055 | Population Apoptotic (%) [3, 4]: 75% and 86% | Population Fragmented Nuclei (%) [3, 4]: 13% and 5% | Population Healthy Nuclei (%) [3, 4]: 75% and 84% | Population Hoechst High Intensity Objects (%) [3, 4]: 0% | Population Membrane Permeable-Phenotype (%) [3, 4]: 7% and 3% | Population Mitochondria Different-Phenotype (%) [3, 4]: 0% and 1% | Population Mitotic Cells (%) [3, 4]: 25% and 13% | Population Normal (%) [3, 4]: 100% | Population Pyknosed Nuclei (%) [3, 4]: 11% and 10% | Population Tubulin-Different-Phenotype (%) [3, 4]: 62% and 80% | Population Apoptotic (%) [3, 5]: 63% and 66% | Population Healthy Nuclei (%) [3, 5]: 82% and 50% | Population Hoechst High Intensity Objects (%) [3, 5]: 0% | Population Mitochondria Different-Phenotype (%) [3, 5]: 1% and 0% | Population Mitotic Cells (%) [3, 5]: 36% and 33% | Population Normal (%) [3, 5]: 100% | Population Pyknosed Nuclei (%) [3, 5]: 12% and 13% | Population Tubulin-Different-Phenotype (%) [3, 5]: 72% and 34% | Population Apoptotic (%) [3, 6]: 80% and 86% | Population Healthy Nuclei (%) [3, 6]: 70% and 88% | Population Hoechst High Intensity Objects (%) [3, 6]: 0% | Population Membrane Permeable-Phenotype (%) [3, 6]: 2% and 1% | Population Mitochondria Different-Phenotype (%) [3, 6]: 2% and 0% | Population Mitotic Cells (%) [3, 6]: 20% and 13% | Population Normal (%) [3, 6]: 100% | Population Pyknosed Nuclei (%) [3, 6]: 8% and 7% | Population Tubulin-Different-Phenotype (%) [3, 6]: 51% and 77% | Population Apoptotic (%) [3, 7]: 80% | Population Healthy Nuclei (%) [3, 7]: 79% and 62% | Population Hoechst High Intensity Objects (%) [3, 7]: 0% | Population Mitochondria Different-Phenotype (%) [3, 7]: 1% and 11% | Population Mitotic Cells (%) [3, 7]: 19% and 20% | Population Normal (%) [3, 7]: 100% | Population Pyknosed Nuclei (%) [3, 7]: 16% and 18% | Population Tubulin-Different-Phenotype (%) [3, 7]: 76% and 50% | Population Apoptotic (%) [3, 8]: 75% and 83% | Population Fragmented Nuclei (%) [3, 8]: 13% and 4% | Population Healthy Nuclei (%) [3, 8]: 77% and 88% | Population Hoechst High Intensity Objects (%) [3, 8]: 0% | Population Membrane Permeable-Phenotype (%) [3, 8]: 8% and 1% | Population Mitochondria Different-Phenotype (%) [3, 8]: 0% | Population Mitotic Cells (%) [3, 8]: 25% and 16% | Population Normal (%) [3, 8]: 100% | Population Pyknosed Nuclei (%) [3, 8]: 9% and 7% | Population Tubulin-Different-Phenotype (%) [3, 8]: 75% and 78% | Population Apoptotic (%) [3, 9]: 66% and 77% | Population Fragmented Nuclei (%) [3, 9]: 18% and 7% | Population Healthy Nuclei (%) [3, 9]: 60% and 73% | Population Hoechst High Intensity Objects (%) [3, 9]: 0% | Population Membrane Permeable-Phenotype (%) [3, 9]: 8% and 6% | Population Mitochondria Different-Phenotype (%) [3, 9]: 6% and 3% | Population Mitotic Cells (%) [3, 9]: 33% and 22% | Population Normal (%) [3, 9]: 100% | Population Pyknosed Nuclei (%) [3, 9]: 20% and 18% | Population Tubulin-Different-Phenotype (%) [3, 9]: 55% and 73%

From ChEMBL document CHEMBL5303300, “EUbOPEN Chemogenomics Library - Multiplex” (2023)
